B1: Osa-1-4 twister ribozyme (parent)
chain: CCGCCUAACACUGCCAAUGCCGGUCCCAAGCCCGGAUAAAAGUGGAGGGGGCGG

The variants in the series derive from B1. Nature of the series: self-cleavage, relative activity (ratio to wild type); higher = more cleavage; co-transcriptional. A digest of the protocol: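 A DNA template was synthesised for a 54-nucleotide twister ribozyme from Oryza sativa, with 97 % wild-type base and 1 % of each other base at each of the 48 positions downstream of the cleavage site. The ribozyme cleaved itself co-transcriptionally during 2 h of in vitro transcription at 37 °C. Reverse transcription with a template-switching oligonucleotide, PCR amplification and deep sequencing followed, and cleavage status came from reads with or without upstream sequence. Relative activity is the fraction cleaved normalised to wild type.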
Regarding C32G G34C, the self-cleavage was determined as 0.06.

For the variant C32G G34A, the self-cleavage is 0.09. The result for C32G G34U reads 0.08; that for C32U G19C, 0.03. Regarding C32U G19U, the self-cleavage was determined as 0.05. The result for C32U G19A reads 0.1. The result for C33U G34U reads 0.13; that for C33U G34A, 0.22. The result for C33U G34C reads 0.21.

For the variant C33G G13U, the self-cleavage came out at 0.01.

On to C33G G13A, for which the self-cleavage worked out at 0.03. For the variant C33G G13C, the self-cleavage is 0.01. The result for C33A G13U reads 0.02. For C33A G13A, the self-cleavage is 0.02. The result for C33A G13C reads 0.01.

As for C32U G49U, the self-cleavage is 0.05. The result for C32U G49C reads 0.03; that for C32U G49A, 0.05. The result for C33G G34U reads 0.05. The result for C33G G34C reads 0.05; that for C33G G34A, 0.06; that for C32U G51U, 0.05. As for C32U G51A, the self-cleavage was 0.07. The result for C32U G51C reads 0.05. The result for C32U G47U reads 0.06; that for C32U G47C, 0.04; that for C32U G47A, 0.06.

Take C32G U24C: the self-cleavage came to 0.05. The result for C32G U24A reads 0.06; that for C32G U24G, 0.02. The result for C32U G42A reads 0.08; that for C32U G42U, 0.03.

On to C32U G42C, for which the self-cleavage is 0.07. The result for C32U U24C reads 0.06; that for C32U U24A, 0.06. The result for C32U U24G reads 0.01. The result for C32U U12C reads 0.08.

C32U U12G: the self-cleavage was 0.09. The result for C32U U12A reads 0.1; that for C33G G35A, 0.05.

On to C33G G35C, for which the self-cleavage is 0.03. The result for C33G G35U reads 0.04; that for C32G G19U, 0.07; that for C32G G19A, 0.12. In the case of C32G G19C, the self-cleavage amounted to 0.03. The result for C33U G23U reads 0.04; that for C33U G23A, 0.09; that for C33U G23C, 0.04.

For C33A G48C, the self-cleavage was 0.05. The result for C33A G48A reads 0.04. The result for C33A G48U reads 0.04; that for C33A G50U, 0.1; that for C33A G50C, 0.08. The result for C33A G50A reads 0.1; that for C33U G22C, 0.45; that for C33U G22U, 1. For the variant C33U G22A, the self-cleavage was determined as 1.08. The result for C33A G35C reads 0.04; that for C33A G35A, 0.07; that for C33A G35U, 0.07.

Consider C32G U43G, for which the self-cleavage was 0.11. The result for C32G U43A reads 0.1; that for C32G U43C, 0.09; that for C33G G22C, 0.62.

As to C33G G22A, the self-cleavage amounted to 0.16. The result for C33G G22U reads 0.87; that for C33G G42U, 0.02; that for C33G G42C, 0.05. The result for C33G G42A reads 0.05; that for C33U G35U, 0.11; that for C33U G35A, 0.49. The result for C33U G35C reads 0.08; that for C33A G45A, 0.06.

C33A G45U: the self-cleavage worked out at 0.04. The result for C33A G45C reads 0.04. The result for C33A G34U reads 0.06; that for C33A G34C, 0.05; that for C33A G34A, 0.08. The result for C33U G50U reads 0.88. As for C33U G50A, the self-cleavage came out at 0.32.

Take C33U G50C: the self-cleavage worked out at 0.53. With C33G G53C, the self-cleavage turned out to be 0.03.

Take C33G G53A: the self-cleavage was determined as 0.08. The result for C33G G53U reads 0.04; that for C33A G44U, 0.1.

For the variant C33A G44C, the self-cleavage is 0.09. The result for C33A G44A reads 0.08; that for C33A G51C, 0.05. The result for C33A G51U reads 0.05; that for C33A G51A, 0.06. The result for C32G G54U reads 0.25.

With C32G G54C, the self-cleavage was found to be 0.09. The result for C32G G54A reads 0.15. The result for C32U reads 0.24. The result for C33U G19U reads 0.06; that for C33U G19C, 0.02. C33U G19A: the self-cleavage is 0.17. The result for C32G G47U reads 0.04; that for C32G G47A, 0.09. Regarding C32G G47C, the self-cleavage came out at 0.04. The result for C33A U18G reads 0.17; that for C33A U18A, 0.15.

For C33A U18C, the self-cleavage turned out to be 0.12. With C33A C52U, the self-cleavage amounted to 0.28.

Turning to C33A C52A, the self-cleavage is 0.11. The result for C33A C52G reads 0.17. The result for C33G U43A reads 0.06; that for C33G U43C, 0.03; that for C33G U43G, 0.06. The result for C33U C52A reads 0.84; that for C33U C52G, 0.88. C33U C52U: the self-cleavage came out at 0.99. The result for C32U G45A reads 0.08; that for C32U G45C, 0.03. On to C32U G45U, for which the self-cleavage turned out to be 0.04.

Take C32U G23C: the self-cleavage was 0.03. The result for C32U G23U reads 0.12. The result for C32U G23A reads 0.85; that for C32G G30C, 0.02. The result for C32G G30A reads 0.03.

Turning to C32G G30U, the self-cleavage came to 0.02. In the case of C33U G49A, the self-cleavage was determined as 0.08.

As to C33U G49U, the self-cleavage is 0.08. The result for C33U G49C reads 0.07; that for C33G U37G, 0.08; that for C33G U37A, 0.08.

As for C33G U37C, the self-cleavage worked out at 0.05. Take C33A G42U: the self-cleavage came out at 0.03.

With C33A G42A, the self-cleavage came out at 0.06. The result for C33A G42C reads 0.06; that for C33G G49U, 0.02. The result for C33G G49C reads 0.03; that for C33G G49A, 0.05; that for C33U G48C, 0.05.

Regarding C33U G48A, the self-cleavage was 0.07. The result for C33U G48U reads 0.04.

Turning to C33A G49A, the self-cleavage is 0.05. The result for C33A G49C reads 0.04; that for C33A G49U, 0.04. The result for C32U C9G reads 0.09; that for C32U C9U, 0.05; that for C32U C9A, 0.02. The result for C33G G23C reads 0.03; that for C33G G23A, 0.05; that for C33G G23U, 0.03. Turning to C33G G45A, the self-cleavage turned out to be 0.04. In the case of C33G G45C, the self-cleavage was 0.02. In the case of C33G G45U, the self-cleavage was 0.02. For C33A U24A, the self-cleavage stood at 0.05. The result for C33A U24C reads 0.05. Regarding C33A U24G, the self-cleavage is 0.02. The result for C32G G22A reads 0.1.

With C32G G22U, the self-cleavage was found to be 0.07. The result for C32G G22C reads 0.04; that for C33U G45A, 0.08; that for C33U G45U, 0.05. The result for C33U G45C reads 0.06; that for C33A G22C, 0.22; that for C33A G22U, 0.93. As to C33A G22A, the self-cleavage stood at 0.87. The result for C33A C9G reads 0.08.

C33A C9A: the self-cleavage turned out to be 0.05. The result for C33A C9U reads 0.07; that for C33G G54C, 0.03; that for C33G G54A, 0.08. The result for C33G G54U reads 0.1. On to C32U G30C, for which the self-cleavage is 0.02.

The values are drawn from the RNAGym collection of RNA variant scans (doi:10.1002/anie.201605470).
